Experiment [1] is described as follows: inhibitors of TNFa-induced NFkB p65 translocation, primary screen, imaging, HUVEC, MLSMR starter and 10KST1 sets (AID 438;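 active = inhibition above 20% together with a positive visual image hit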;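 also: compound added about 3h40 before a 20 min TNFalpha stimulation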;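 as to inhibition: signal is the nuclear over cytoplasmic p65 intensity ratio per well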). The settings on record: HUVEC TNFa-induced p65 nuclear translocation; cell count: measured here: nuclei count (cytotoxicity indicator), at 2.08 µM; inhibition: at 2 µM, stronger effect = higher value, 0% TNFa-plus-vehicle, 100% no-TNFa wells.
The nature of experiment [2]: endothelial E-selectin expression blockers – imaging, HUVEC, immunofluorescence, MLSMR starter and 10KST1 sets, primary screen (AID 487;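 active = visually confirmed hit in the image check and inhibition above 20%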;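 as to inhibition: signal is fraction of cell area covered by stained E-selectin grains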;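 as to nuclei count: 100% = median nuclei count of all wells on the same plate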). The settings on record: HUVEC TNFalpha-induced E-selectin immunofluorescence imaging, at 2 µM; inhibition: stronger effect = higher value; nuclei count: measured here: cell number, toxicity.
Experiment [3] can be described thus: Primary imaging screen for DUSP6 inhibitors that restore phospho-Erk in transfected HeLa cells, chemical complementation (AID 609;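 active = compounds giving at least 50% inhibition in the cell-based MKP-3 phosphatase rescue imaging test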;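 as to inhibition: phospho-Erk level distribution per well compared with pooled transfected vehicle control wells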). The settings on record: HeLa MKP-3 transfected, phospho-Erk imaging KS statistic, at 10 µM, cells stimulated with TPA for 15 min.
For experiment [4], the target named is Dual specificity protein phosphatase 6 (Homo sapiens) (UniProt Q16828). Described as above. The settings on record: HeLa MKP-3 transfected, phospho-Erk imaging KS statistic; at 10 µM; stronger effect = higher value; cells stimulated with TPA for 15 min.
Experiment [5] deals with Voltage-gated potassium channel subunit beta-2 (Rattus norvegicus) (UniProt P62483). Put plainly: inhibitors of rat Kvbeta2 reductase activity – biochemical, NADPH fluorescence, primary screen (AID 622;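 active = fluorescence slope higher than the sample average by over 3 SD, cut at about -0.22 in these data, passing the limit was not always enough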;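 also: slope of raw intensity against log time taken from 70 to 1610 s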). The settings on record: recombinant KvBeta, 4-cyanobenzaldehyde reduction, at 10 µM, stronger effect = higher value.
Experiment [6] shares this target. The experiment is described as follows: enhancers of rat Kvbeta2 NADPH turnover – biochemical, NADPH fluorescence, primary screen (AID 623;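 active = NADPH fluorescence slope more negative than the mean of all samples by about 3 SD, 99.7% confidence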;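 also: fluorescence intensity change per second fitted from 20 to 320 s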). The settings on record: Recombinant KvBeta, NADPH fluorescence decrease slope, 10 min; at 10 µM; stronger effect = lower value.
In experiment [7] the target is Alpha-2C adrenergic receptor (Homo sapiens) (UniProt P18825). Put plainly: compounds altering alpha2C-coupled GIRK flux – cell-based, HEK293 alpha2C/GIRK1/2, thallium flux, primary screen (AID 624).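 Also: slope of fluorescence ratio to pre-addition baseline per second over 15 to 24 s.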 The settings on record: thallium flux BTC fluorescence, at 10 µM, actives lie on both sides.
Experiment [8] in a line: inhibitors of larval lipid processing in zebrafish, primary screen, whole organism, PED6 fluorescence, gall bladder and intestine (AID 686;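 active = a full or partial loss of lipid-probe fluorescence in the fish gall bladder, intestine or both, judged by eye; inactive = no fluorescence loss, or compound toxic to the fish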;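 also: larvae 5 to 7 days old with five fish per well; signal comes from phospholipase A2 cleavage of quenched PED6 carried via bile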). The settings on record: Zebrafish larvae PED6 lipid processing, fluorescence scoring; screened at 20 µM (by protocol). A digest of the protocol:
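Incubation: overnight exposure of larvae to compound plus PED6 / Test system: live zebrafish larvae aged 5-7 days, whole organism / Amount: 5 larvae per well / Read-out basis: visual per-well fluorescence inhibition score / Signal: visual fluorescence microscopy scoring of gall bladder, gut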

The nature of experiment [9]: loss of swimming-algae plug formation – whole organism, Chlamydomonas reinhardtii, WT vs cilia-less mutant, absorbance, 96-well, primary screen (AID 463189;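 active = inhibition at or above 50% relative to wild type and mutant plate controls; inactive = inhibition below 50%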;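 also: 0% = wild type cc124 cells in DMSO and 100% = ciliumless bld1 mutant cells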). The settings on record: Chlamydomonas reinhardtii gravitaxis, OD600 absorbance, 2 days; at 10 µM; stronger effect = higher value.
Where [10] appears, read: measured here: cell density z-score.
The mark [11] stands for this setting: measured here: nuclear c-Myc green intensity z-score.
The mark [12] stands for this setting: measured here: nuclear pErk red intensity z-score, stronger effect = higher value.

Calls of active or inactive are those of the source.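 The calls were made as follows, unless noted: active = fluorescence slope after compound addition differing from the mean of all screened samples at 99.7% confidence, in either direction; inactive = the rest.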

Sequence of Alpha-2C adrenergic receptor (Homo sapiens) (P18825 whole entry, looked up): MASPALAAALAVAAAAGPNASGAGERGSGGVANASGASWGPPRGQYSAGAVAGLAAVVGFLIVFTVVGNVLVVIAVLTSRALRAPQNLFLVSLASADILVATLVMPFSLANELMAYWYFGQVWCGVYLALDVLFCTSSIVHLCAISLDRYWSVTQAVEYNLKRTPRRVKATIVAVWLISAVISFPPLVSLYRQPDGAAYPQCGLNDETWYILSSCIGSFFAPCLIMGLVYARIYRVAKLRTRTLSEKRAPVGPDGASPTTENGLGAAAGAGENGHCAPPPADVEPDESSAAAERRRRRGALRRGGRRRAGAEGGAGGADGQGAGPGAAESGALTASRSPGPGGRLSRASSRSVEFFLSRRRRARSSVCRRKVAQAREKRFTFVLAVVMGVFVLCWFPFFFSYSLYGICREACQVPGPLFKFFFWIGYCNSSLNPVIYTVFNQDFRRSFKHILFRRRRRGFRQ
Sequence of Voltage-gated potassium channel subunit beta-2 (Rattus norvegicus) (P62483 whole entry, looked up): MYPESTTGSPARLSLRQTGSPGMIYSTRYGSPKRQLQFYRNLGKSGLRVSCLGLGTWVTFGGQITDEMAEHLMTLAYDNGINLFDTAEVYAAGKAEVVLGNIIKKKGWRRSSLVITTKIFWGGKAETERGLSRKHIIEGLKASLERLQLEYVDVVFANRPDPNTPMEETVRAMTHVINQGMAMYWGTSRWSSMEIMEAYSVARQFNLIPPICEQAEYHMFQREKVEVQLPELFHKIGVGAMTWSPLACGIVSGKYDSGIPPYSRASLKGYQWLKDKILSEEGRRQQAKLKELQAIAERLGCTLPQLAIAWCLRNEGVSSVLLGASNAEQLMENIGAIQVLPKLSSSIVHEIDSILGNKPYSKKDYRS
Sequence of Dual specificity protein phosphatase 6 (Homo sapiens) (Q16828 whole entry, looked up): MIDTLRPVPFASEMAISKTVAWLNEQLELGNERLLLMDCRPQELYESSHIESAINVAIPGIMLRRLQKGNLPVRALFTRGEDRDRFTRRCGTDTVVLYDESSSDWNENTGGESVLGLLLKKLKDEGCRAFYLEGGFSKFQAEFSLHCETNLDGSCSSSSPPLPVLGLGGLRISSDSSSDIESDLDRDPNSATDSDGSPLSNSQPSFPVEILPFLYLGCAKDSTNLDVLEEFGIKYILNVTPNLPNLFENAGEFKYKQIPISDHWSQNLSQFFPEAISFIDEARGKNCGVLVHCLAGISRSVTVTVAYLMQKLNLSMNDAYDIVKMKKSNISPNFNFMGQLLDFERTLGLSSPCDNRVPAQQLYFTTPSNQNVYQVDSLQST

Consider `CCc1[nH]nc2c1C(c1ccc(Br)s1)C(C#N)=C(N)O2` (stereo not given), for which the cell count in experiment [1] turned out to be 504. Further, the inhibition in experiment [1] is -7.7% (inactive); in experiment [2] it was -85.9% (inactive); in experiment [4], -8.27% (inactive); in experiment [9], 15.9% (inactive). Besides, in experiment [2], the nuclei count was determined as 152%. Also, the z-score was -0.154 in experiment [3] (setting [10]), 1.13 in [3] (setting [11]) and -0.858 in experiment [3] (setting [12]). The fluorescence slope in experiment [5] is -0.312 (inactive). Moreover, the NADPH fluorescence slope in [6] is 1.7e-05 (inactive). Besides, the slope in experiment [7] is 0.00536 (inactive). Also, the call in experiment [8] was inactive.
For `O=C1C=C(O)CC(c2cccs2)C1` (stereo not given), in experiment [1], the cell count was determined as 590. Also, the inhibition in experiment [1] was 1.5% (inactive); in [2], -11.9% (inactive); in experiment [4], -1.12% (inactive); in [9] it was -9.61% (inactive). This compound displayed a nuclei count in experiment [2] of 126%. Moreover, the z-score in [3] (setting [10]) is -0.072; in experiment [3] (setting [11]), -0.344; in [3] (setting [12]), -0.148. Besides, the fluorescence slope in experiment [5] was -0.536 (inactive). The NADPH fluorescence slope in [6] was -5.7e-05 (inactive). Besides, in experiment [7], the slope was 0.00523 (inactive). Also, the compound was classed as inactive in experiment [8].
For the compound `CCOC(=O)CCc1c(C)c(C#N)c2nc3ccccc3n2c1-n1ccnc1C`, in experiment [1], the cell count was found to be 583. Besides, the inhibition in [1] was -0.8% (inactive); in experiment [2], -125% (inactive); in [4], 7.93% (inactive); in experiment [9], 21.4% (inactive). The nuclei count in experiment [2] was 138%. The z-score in experiment [3] (setting [10]) is -0.341; in experiment [3] (setting [11]), 0.0322; in experiment [3] (setting [12]), -0.112. For the same compound, the fluorescence slope in experiment [5] was -0.457 (inactive). Further, the NADPH fluorescence slope in experiment [6] was -3.9e-05 (inactive). The slope in experiment [7] was 0.00607 (inactive). Moreover, the outcome in [8] was inactive.
For the compound `CN1CCN(CCCCC(=O)c2ccccc2)CC1`, in experiment [1], the cell count came out at 600. In addition, the inhibition in experiment [1] was -9.1% (inactive); in experiment [2], 14.9% (inactive); in experiment [4], -6.06% (inactive); in [9] it was 68.4% (active). In experiment [2], the nuclei count came out at 183%. For the same compound, the z-score is 0.5 in [3] (setting [10]), -1.07 in [3] (setting [11]) and -0.798 in experiment [3] (setting [12]). Besides, the fluorescence slope in [5] was -0.397 (inactive). Further, the NADPH fluorescence slope in [6] was 1.3e-06 (inactive). Further, in experiment [7], the slope is 0.00562 (inactive). Besides, the outcome in [8] was inactive.
As for `Cc1nn2c(-c3ccc(Cl)cc3)nnc2s1`, the cell count in [1] was determined as 551. The inhibition in experiment [1] was -6.5% (inactive); in experiment [2], -65.8% (inactive); in experiment [4], -6.06% (inactive); in [9], 17.4% (inactive). Further, the nuclei count in experiment [2] was 86.3%. Further, the results for the z-score in experiment [3] (setting [10]), in [3] (setting [11]) and in [3] (setting [12]) were -0.293, -0.329 and 0.206, respectively. Also, the fluorescence slope in experiment [5] is -0.421 (inactive). In addition, in [6], the NADPH fluorescence slope was -1.1e-05 (inactive). Also, in experiment [7], the slope is 0.00662 (inactive). For the same compound, the call in experiment [8] was inactive.
On to `CC(C)(C)c1cccc(/C=N/O)c1O`, for which the cell count in experiment [1] was determined as 519. Besides, the inhibition in experiment [1] was -19.1% (inactive); in [2], -214% (inactive); in [4], 7.93% (inactive); in [9], 9.58% (inactive). The same compound gave a nuclei count in experiment [2] of 140%. The values for the z-score in experiment [3] (setting [10]), in [3] (setting [11]) and in experiment [3] (setting [12]) were 2.16, -0.74 and -1.64, respectively. For the same compound, the fluorescence slope in experiment [5] is -0.526 (inactive). In addition, the NADPH fluorescence slope in experiment [6] was -2.2e-05 (inactive). Further, the slope in experiment [7] was 0.00592 (inactive). For the same compound, the compound was called inactive in [8].
With `O=C(Nc1cccnc1)c1cccnc1`, in experiment [1], the cell count was 639. The inhibition in experiment [1] was 0.9% (inactive); in experiment [2], -26.7% (inactive); in experiment [4], 0.671% (inactive); in experiment [9] it was 3.69% (inactive). This compound also had a nuclei count in experiment [2] of 158%. In addition, the z-score in [3] (setting [10]) is -0.532; in experiment [3] (setting [11]) it was 0.364; in experiment [3] (setting [12]), -0.22. Besides, in experiment [5], the fluorescence slope was -0.534 (inactive). In addition, the NADPH fluorescence slope in experiment [6] is -3.1e-05 (inactive). In addition, the slope in [7] is 0.00505 (inactive). Further, the compound was classed as inactive in experiment [8].
In the case of `CCOC(=O)CSc1nc(C)c(C(C)=O)cc1C#N`, the cell count in experiment [1] came to 623. Also, the inhibition was -18.6% (inactive) in experiment [1], -0.7% (inactive) in [2], -0.624% (inactive) in experiment [4] and 43.9% (inactive) in experiment [9]. Moreover, the nuclei count in [2] turned out to be 147%. For the same compound, the z-score is -0.31 in [3] (setting [10]), -1.06 in [3] (setting [11]) and -1.5 in experiment [3] (setting [12]). Besides, the fluorescence slope in experiment [5] was -0.403 (inactive). Besides, the NADPH fluorescence slope in experiment [6] is -1.7e-05 (inactive). Moreover, the slope in experiment [7] is 0.00581 (inactive). Also, the compound was classed as inactive in experiment [8].
On to `Cn1ncc(N=Cc2ccccc2)c1C(N)=O`, for which the cell count in experiment [1] was found to be 599. The inhibition was 2.9% (inactive) in [1], -32.8% (inactive) in [2], 18.6% (inactive) in experiment [4] and -3.53% (inactive) in experiment [9]. The compound further came in with a nuclei count in [2] of 138%. In addition, the z-score is -2.18 in experiment [3] (setting [10]), 0.507 in experiment [3] (setting [11]) and 1.65 in experiment [3] (setting [12]). Besides, the fluorescence slope in experiment [5] is -0.54 (inactive). Further, in experiment [6], the NADPH fluorescence slope was -8.2e-05 (inactive). Besides, the slope in experiment [7] was 0.00589 (inactive). Also, the compound was called inactive in experiment [8].
As for `Cc1cc(=O)oc(C)c1C(=O)N[C@@H]1CCCCNC1=O`, the cell count in experiment [1] was determined as 433. Also, the inhibition was -2.4% (inactive) in experiment [1], -137% (inactive) in experiment [2], -8.27% (inactive) in [4] and -3.12% (inactive) in [9]. In experiment [2], the nuclei count is 150%. Further, the z-score is 0.96 in experiment [3] (setting [10]), -0.243 in experiment [3] (setting [11]) and -0.864 in experiment [3] (setting [12]). Further, the fluorescence slope in experiment [5] was -0.423 (inactive). Also, in experiment [6], the NADPH fluorescence slope was -6.9e-05 (inactive). Further, the slope in experiment [7] is 0.00507 (inactive). Besides, in experiment [8], the result was inactive.

As usually defined, the inhibition is the change of the read-out against control, counted positive when it falls.

(Values after PubChem BioAssay.)
